Source: article PMC4224566 (Molecular Pharmaceutics, 2014)

Format: physicochemical
Settings: 0.5 M pH 4.0 acetate buffer, 1 mg/mL, 100 °C, analytical HPLC, LC-MS
In short: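 Each peptide (about 0.1 mL) was heated in a sealed plastic tube, cooled, and then analysed by reversed-phase C18 analytical HPLC with UV detection. The HPLC ran at 1 mL/min: 5% acetonitrile/0.1% TFA in water/0.1% TFA for 5 min, then rising by 2%/min to 65%. Samples showing decomposition were run on a separate LC-MS. Samples with little or none were heated 30 min more and re-analysed.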

Ph-NCS-E[c(RGDfK)]2 [compound 10]
release of monomer after 10 min heating: obvious release of c(RGDfK)
